Here are results for 1 molecule from ChEMBL document CHEMBL4261600 (Eur J Med Chem, 2018).

Data set [1] addresses Interleukin-1 receptor-associated kinase 3 (Homo sapiens) (UniProt Q9Y616). The experiment in a line: Binding affinity to wild-type human partial length IRAK3 (V147 to E596 residues) expressed in bacterial expression system assessed as remaining unbound target protein level at 1000 nM by Kinomescan method relative to control.
In data set [2] the target is Non-receptor tyrosine-protein kinase TYK2 (Homo sapiens) (UniProt P29597). The experiment in a line: Binding affinity to wild-type human partial length TYK2 JH1 catalytic domain (V877 to C1187 residues) expressed in mammalian expression system assessed as remaining unbound target protein level at 1000 nM by Kinomescan method relative to control.
In data set [3] the target is Myosin-IIIb (Homo sapiens) (UniProt Q8WXR4). The experiment in a line: Binding affinity to wild-type human partial length MYO3B (M1 to D357 residues) expressed in bacterial expression system assessed as remaining unbound target protein level at 1000 nM by Kinomescan method relative to control.
Data set [4] relates to Phosphatidylinositol 4,5-bisphosphate 3-kinase catalytic subunit alpha isoform (Homo sapiens), P42336 [E545K]. The experiment in a line: Binding affinity to human partial length PIK3CA E545K mutant (R108 to N1068 residues) expressed in mammalian expression system assessed as remaining unbound target protein level at 1000 nM by Kinomescan method relative to control. The method, boiled down: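 KINOMEscan competition-binding profiling across the panel of 468 kinases and mutants, with inhibitor tested at 1 μM. Binding is expressed as percent of control, with DMSO as the reference control.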

The target in data set [5] is Dual specificity tyrosine-phosphorylation-regulated kinase 1B (Homo sapiens) (UniProt Q9Y463). The experiment in a line: Binding affinity to wild-type human full length DYRK1B (M1 to S629 residues) expressed in bacterial expression system assessed as remaining unbound target protein level at 1000 nM by Kinomescan method relative to control. The essentials:
(§1)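 KINOMEscan competition binding profile across a panel of 468 kinases and mutants, with the inhibitor tested at a single concentration of 1 μM. Binding is reported as percent of control, meaning signal relative to a DMSO control.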

The target in data set [6] is Tyrosine-protein kinase receptor Tie-1 (Homo sapiens) (UniProt P35590). The experiment in a line: Binding affinity to wild-type human partial length TIE1 (T819 to A1138 residues) expressed in bacterial expression system assessed as remaining unbound target protein level at 1000 nM by Kinomescan method relative to control.
Sequence of Tyrosine-protein kinase receptor Tie-1 (Homo sapiens) (P35590 whole entry, the tested form may be a part): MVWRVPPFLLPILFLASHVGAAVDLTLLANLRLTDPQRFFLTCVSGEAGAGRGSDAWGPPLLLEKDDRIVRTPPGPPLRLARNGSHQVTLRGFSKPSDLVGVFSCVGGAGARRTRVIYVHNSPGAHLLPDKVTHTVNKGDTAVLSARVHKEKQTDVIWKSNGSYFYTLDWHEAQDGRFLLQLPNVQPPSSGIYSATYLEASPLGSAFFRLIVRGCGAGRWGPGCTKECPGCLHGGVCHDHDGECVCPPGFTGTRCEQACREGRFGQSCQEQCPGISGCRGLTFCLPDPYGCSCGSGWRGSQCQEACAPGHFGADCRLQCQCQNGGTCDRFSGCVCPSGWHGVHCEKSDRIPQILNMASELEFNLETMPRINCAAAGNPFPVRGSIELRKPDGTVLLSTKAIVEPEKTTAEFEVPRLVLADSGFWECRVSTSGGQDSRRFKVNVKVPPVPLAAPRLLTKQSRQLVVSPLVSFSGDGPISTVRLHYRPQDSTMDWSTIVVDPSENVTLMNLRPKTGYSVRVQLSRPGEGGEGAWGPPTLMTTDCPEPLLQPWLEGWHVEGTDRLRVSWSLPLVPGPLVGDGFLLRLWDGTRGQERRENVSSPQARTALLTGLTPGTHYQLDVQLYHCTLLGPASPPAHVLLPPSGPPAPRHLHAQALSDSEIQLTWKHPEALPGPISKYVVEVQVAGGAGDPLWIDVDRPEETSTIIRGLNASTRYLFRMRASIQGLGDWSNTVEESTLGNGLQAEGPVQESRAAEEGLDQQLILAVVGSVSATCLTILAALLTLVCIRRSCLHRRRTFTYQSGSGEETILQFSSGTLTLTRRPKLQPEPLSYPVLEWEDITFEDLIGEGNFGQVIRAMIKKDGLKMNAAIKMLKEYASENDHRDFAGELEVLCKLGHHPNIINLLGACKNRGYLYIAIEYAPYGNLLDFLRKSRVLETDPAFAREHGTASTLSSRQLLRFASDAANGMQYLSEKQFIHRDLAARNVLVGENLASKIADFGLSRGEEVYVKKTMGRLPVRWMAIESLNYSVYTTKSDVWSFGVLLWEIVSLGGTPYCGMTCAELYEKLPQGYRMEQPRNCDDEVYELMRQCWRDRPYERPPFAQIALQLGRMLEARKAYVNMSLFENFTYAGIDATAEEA
For data set [7], the target named is T1, Cyclin-dependent kinase 11B (Homo sapiens, UniProt P21127). The experiment in a line: Binding affinity to wild-type human partial length CDC2L1 (P353 to G692 residues) expressed in bacterial expression system assessed as remaining unbound target protein level at 1000 nM by Kinomescan method relative to control. The method, boiled down:
(§2)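 Profiled in a KINOMEscan binding panel with the inhibitor at a single concentration of 1 μM. Binding to each kinase was read out as percent of control, relative to a DMSO control. Strong binders were defined as those with a percent control value below 1.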

For data set [8], the target named is Serine/threonine-protein kinase 25 (Homo sapiens) (UniProt O00506). The experiment in a line: Binding affinity to wild-type human partial length YSK1 (V14 to H295 residues) expressed in bacterial expression system assessed as remaining unbound target protein level at 1000 nM by Kinomescan method relative to control.
The target of data set [9] is Serine/threonine-protein kinase tousled-like 2 (Homo sapiens) (UniProt Q86UE8). The experiment in a line: Binding affinity to wild-type human partial length TLK2 (E424 to N749 residues) expressed in bacterial expression system assessed as remaining unbound target protein level at 1000 nM by Kinomescan method relative to control.
Data set [10] in a line: Half life in mouse at 10 mg/kg, po by LC-MS/MS analysis. Format: ADME, organism-based. As to conditions: in vivo.
Data set [11] concerns the target Serine/threonine-protein kinase MRCK beta (Homo sapiens) (UniProt Q9Y5S2). The experiment in a line: Binding affinity to wild-type human partial length MRCKB (L56 to S417 residues) expressed in bacterial expression system assessed as remaining unbound target protein level at 1000 nM by Kinomescan method relative to control.
The target in data set [12] is Mitogen-activated protein kinase 8 (Homo sapiens) (UniProt P45983). The experiment in a line: Binding affinity to wild-type human full length JNK1 (M1 to Q384 residues) expressed in mammalian expression system assessed as remaining unbound target protein level at 1000 nM by Kinomescan method relative to control. The essentials:
as §1

Data set [13] deals with Mitogen-activated protein kinase kinase kinase kinase 5 (Homo sapiens) (UniProt Q9Y4K4). The experiment in a line: Binding affinity to wild-type human partial length MAP4K5 (M1 to P297 residues) expressed in bacterial expression system assessed as remaining unbound target protein level at 1000 nM by Kinomescan method relative to control. The essentials:
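KINOMEscan binding panel of 468 kinases/mutants. Inhibitor was tested at a single concentration of 1 μM. Binding is reported as percent of control, defined relative to a DMSO control.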

Data set [14] concerns the target T1, Cyclin-dependent kinase 11B. The experiment in a line: Binding affinity to wild-type human partial length CDK11 (M1 to N360 residues) expressed in bacterial expression system assessed as […] at 1000 nM after 1 hr by Kinomescan method relative to control.
The nature of data set [15]: Tmax in Sprague-Dawley rat at 20 mg/kg, po by LC-MS/MS analysis. Type of data set: ADME, organism-based. As to conditions: in vivo.
Data set [16] concerns the target Macrophage colony-stimulating factor 1 receptor (Homo sapiens) (UniProt P07333). The experiment in a line: Binding affinity to wild-type human partial length autoinhibited CSF1R (Y538 to S939 residues) expressed in mammalian expression system assessed as remaining unbound target protein level at 1000 nM by Kinomescan method relative to control.
The subject of data set [17] is GISTT1. The experiment in a line: Antiproliferative activity against human GISTT1 cells after 72 hrs by Celltiter-Glo assay. Type of data set: functional. As to conditions: GISTT1, 72 h. The essentials:
(§3)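 Cells seeded at 3000/well in 96-well plates, exposed to serially diluted compound for 72 h at 37 °C, 5% CO2. Viability read by CellTiter-Glo luminescence and normalized to DMSO control. GI50 derived from curve fit, mean of three independent measurements. Culture media: DMEM/10% FBS for adherent lines; IMDM for MV4-11 and MEC-1/2; RPMI 1640 for suspension lines and CHL.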
A general note: ATP-based viability assays read luminescence as a measure of living cells.

The target of data set [18] is Serine/threonine-protein kinase 32C (Homo sapiens) (UniProt Q86UX6). The experiment in a line: Binding affinity to wild-type human partial length YANK3 (M68 to G486 residues) expressed in bacterial expression system assessed as remaining unbound target protein level at 1000 nM by Kinomescan method relative to control.
For data set [19], the target named is Activin receptor type-2B (Homo sapiens) (UniProt Q13705). The experiment in a line: Binding affinity to wild-type human ACVR2B (H169 to D504 residues) expressed in bacterial expression system assessed as remaining unbound target protein level at 1000 nM by Kinomescan method relative to control. The method, boiled down: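 Single-point competition binding screen across a panel of 468 kinases and mutants, with the inhibitor at 1 μM. Binding is read out as percent of a DMSO control, and targets below 1 percent control were classed as strong binders.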

Data set [20] concerns the target BMP-2-inducible protein kinase (Homo sapiens) (UniProt Q9NSY1). The experiment in a line: Binding affinity to wild-type human partial length BIKE (S34 to N329 residues) expressed in bacterial expression system assessed as remaining unbound target protein level at 1000 nM by Kinomescan method relative to control. The method, boiled down: as §2
Data set [21] deals with SKM-1. The experiment in a line: Antiproliferative activity against human SKM1 cells after 72 hrs by Celltiter-Glo assay. Format: functional. As to conditions: SKM-1, 72 h. The essentials: as §3

T1 sequence (P21127 whole entry, the tested form may be a part): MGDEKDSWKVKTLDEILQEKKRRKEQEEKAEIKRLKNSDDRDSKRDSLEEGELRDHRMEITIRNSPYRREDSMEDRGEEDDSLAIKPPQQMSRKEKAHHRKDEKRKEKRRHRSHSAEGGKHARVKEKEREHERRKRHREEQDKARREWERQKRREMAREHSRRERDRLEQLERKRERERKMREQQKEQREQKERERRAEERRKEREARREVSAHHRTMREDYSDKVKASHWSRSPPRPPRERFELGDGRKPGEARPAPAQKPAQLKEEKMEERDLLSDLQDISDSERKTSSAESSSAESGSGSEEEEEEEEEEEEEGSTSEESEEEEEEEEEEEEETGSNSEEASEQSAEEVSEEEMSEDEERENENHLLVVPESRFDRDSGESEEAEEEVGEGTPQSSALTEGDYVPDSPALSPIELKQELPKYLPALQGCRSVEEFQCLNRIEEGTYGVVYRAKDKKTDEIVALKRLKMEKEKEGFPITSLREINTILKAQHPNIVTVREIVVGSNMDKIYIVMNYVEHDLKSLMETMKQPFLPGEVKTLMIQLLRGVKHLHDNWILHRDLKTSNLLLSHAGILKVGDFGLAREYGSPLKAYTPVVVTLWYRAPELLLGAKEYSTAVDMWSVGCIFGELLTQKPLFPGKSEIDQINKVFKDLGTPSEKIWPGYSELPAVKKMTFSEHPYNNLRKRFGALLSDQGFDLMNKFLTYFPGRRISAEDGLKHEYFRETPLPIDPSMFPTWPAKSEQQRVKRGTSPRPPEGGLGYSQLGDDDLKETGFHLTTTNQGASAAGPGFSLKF
Sequence of BMP-2-inducible protein kinase (Homo sapiens) (Q9NSY1 whole entry, looked up, the tested form may be a part): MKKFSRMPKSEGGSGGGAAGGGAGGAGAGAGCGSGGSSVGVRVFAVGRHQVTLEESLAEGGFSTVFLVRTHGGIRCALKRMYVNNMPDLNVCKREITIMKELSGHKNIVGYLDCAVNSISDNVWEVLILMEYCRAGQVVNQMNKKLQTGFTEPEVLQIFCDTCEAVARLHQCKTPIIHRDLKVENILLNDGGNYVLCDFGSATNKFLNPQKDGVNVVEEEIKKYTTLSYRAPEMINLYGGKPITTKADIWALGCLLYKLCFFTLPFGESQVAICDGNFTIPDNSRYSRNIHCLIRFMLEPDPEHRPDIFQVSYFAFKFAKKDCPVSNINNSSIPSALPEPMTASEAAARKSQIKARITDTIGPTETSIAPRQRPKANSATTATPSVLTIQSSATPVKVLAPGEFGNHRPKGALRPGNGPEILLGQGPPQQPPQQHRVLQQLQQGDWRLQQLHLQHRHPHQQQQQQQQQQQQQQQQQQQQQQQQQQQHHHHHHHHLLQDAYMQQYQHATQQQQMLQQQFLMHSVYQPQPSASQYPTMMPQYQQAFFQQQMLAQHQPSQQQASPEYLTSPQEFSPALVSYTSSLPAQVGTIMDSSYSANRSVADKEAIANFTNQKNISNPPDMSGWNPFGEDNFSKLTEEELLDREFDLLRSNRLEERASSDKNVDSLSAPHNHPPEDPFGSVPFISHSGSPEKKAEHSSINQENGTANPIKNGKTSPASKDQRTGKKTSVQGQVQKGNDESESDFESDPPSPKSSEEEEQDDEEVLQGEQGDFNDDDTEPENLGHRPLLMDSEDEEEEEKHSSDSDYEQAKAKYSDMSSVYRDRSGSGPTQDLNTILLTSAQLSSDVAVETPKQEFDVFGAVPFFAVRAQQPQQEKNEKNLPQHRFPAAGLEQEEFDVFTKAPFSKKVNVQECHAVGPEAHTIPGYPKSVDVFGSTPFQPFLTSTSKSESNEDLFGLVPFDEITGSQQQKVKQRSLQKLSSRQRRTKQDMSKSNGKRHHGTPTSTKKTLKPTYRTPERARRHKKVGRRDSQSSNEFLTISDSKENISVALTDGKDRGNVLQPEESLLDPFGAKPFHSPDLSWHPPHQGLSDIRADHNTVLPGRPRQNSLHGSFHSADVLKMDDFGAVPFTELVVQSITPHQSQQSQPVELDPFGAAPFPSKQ
Sequence of Macrophage colony-stimulating factor 1 receptor (Homo sapiens) (P07333 whole entry, the tested form may be a part): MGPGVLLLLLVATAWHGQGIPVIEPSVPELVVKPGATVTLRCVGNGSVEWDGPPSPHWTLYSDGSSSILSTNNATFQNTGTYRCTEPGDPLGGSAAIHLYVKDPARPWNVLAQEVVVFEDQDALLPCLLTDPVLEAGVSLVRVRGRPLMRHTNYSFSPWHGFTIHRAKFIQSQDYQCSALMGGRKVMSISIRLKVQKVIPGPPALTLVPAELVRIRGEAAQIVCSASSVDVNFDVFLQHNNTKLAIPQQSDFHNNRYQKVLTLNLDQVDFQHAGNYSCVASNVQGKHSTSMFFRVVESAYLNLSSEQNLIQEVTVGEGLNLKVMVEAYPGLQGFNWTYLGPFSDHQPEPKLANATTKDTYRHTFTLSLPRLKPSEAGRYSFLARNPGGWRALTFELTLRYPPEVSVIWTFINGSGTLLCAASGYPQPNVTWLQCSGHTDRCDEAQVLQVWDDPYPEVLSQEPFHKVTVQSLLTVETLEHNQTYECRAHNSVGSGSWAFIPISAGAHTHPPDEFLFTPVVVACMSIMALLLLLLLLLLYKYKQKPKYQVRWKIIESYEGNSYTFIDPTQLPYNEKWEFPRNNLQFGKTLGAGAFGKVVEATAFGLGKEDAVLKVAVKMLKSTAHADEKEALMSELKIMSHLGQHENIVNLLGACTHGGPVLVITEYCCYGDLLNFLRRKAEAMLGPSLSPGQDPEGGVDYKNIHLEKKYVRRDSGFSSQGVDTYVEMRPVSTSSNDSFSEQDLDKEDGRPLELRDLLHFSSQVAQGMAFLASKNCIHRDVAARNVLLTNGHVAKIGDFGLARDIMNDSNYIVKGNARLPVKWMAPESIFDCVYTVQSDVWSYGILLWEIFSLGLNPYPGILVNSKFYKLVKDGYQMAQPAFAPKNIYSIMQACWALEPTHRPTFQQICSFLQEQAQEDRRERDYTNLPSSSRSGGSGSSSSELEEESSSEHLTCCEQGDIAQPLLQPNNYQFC
Sequence of Mitogen-activated protein kinase kinase kinase kinase 5 (Homo sapiens) (Q9Y4K4 whole entry, looked up, the tested form may be a part): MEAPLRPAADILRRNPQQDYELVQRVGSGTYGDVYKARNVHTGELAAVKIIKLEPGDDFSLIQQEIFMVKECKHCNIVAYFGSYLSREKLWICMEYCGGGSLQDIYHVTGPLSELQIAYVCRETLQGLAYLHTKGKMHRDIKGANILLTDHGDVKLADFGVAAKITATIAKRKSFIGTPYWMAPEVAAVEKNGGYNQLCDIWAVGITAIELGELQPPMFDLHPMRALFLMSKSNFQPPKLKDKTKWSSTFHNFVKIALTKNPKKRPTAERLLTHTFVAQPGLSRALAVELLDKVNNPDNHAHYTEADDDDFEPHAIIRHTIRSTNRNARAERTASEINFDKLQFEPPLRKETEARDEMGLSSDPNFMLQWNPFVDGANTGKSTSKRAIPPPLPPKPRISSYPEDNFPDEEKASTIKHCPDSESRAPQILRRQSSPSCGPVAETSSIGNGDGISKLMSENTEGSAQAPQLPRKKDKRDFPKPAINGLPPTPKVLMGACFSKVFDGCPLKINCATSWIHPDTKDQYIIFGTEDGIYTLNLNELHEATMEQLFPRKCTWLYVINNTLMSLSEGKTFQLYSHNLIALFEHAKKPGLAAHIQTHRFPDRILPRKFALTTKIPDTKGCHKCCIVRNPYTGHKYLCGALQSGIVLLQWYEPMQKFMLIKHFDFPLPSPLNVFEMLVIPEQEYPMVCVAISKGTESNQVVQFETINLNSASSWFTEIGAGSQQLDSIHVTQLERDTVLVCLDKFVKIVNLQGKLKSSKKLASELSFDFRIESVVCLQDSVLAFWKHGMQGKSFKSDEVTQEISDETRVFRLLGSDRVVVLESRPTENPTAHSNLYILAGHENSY

One may read the half-life as how long it takes for the measured level to halve. Lower therefore signals rapid decline. For orientation: Tmax means the time from dosing to the highest level. Broadly, the GI50 is the concentration that inhibits growth by half. A high value points to less potent growth inhibition. As for `COCCN[C@H]1CC[C@H](Nc2cc(-c3csc(NCC4(C#N)CCOCC4)n3)c(Cl)cn2)CC1`, the Activity stood at 96% in [1]; 90% in data set [2]; 82% in [3]; 100% in data set [4]; 0.35% in data set [5]; 80% in [6]. In addition, the Activity was 93% in data set [7]; 92% in [8]; 99% in data set [9]; 100% in [11]; 4.8% in data set [12]; 95% in data set [13]. The Activity in [14] stood at 100%; in [16], 90%; in [18], 90%; in data set [19], 98%; in data set [20], 100%. This molecule also showed a half-life in data set [10] of 1.55 h. Also, the Tmax in [15] worked out at 3.33 h. Also, the GI50 came out at 2.1 nM in data set [17] and 12 nM in [21].
